# Measured values reported in ChEMBL document CHEMBL4270536, “Preparation, characterisation and biological evaluation of new N-phenyl amidobenzenesulfonates and N-phenyl ureidobenzenesulfonates inducing DNA double-strand breaks. Part 3. Modulation of ring A” (Eur J Med Chem, 2018).
# Activity calls are given as the source filed them. The rule behind the calls is not given here.
# What was measured:
# M21 [1] = assay: Induction of DNA damage in human M21 cells assessed as increase in gammaH2Ax level at 5 times IC50 after 24 hrs by immunofluorescence based epifluorescence microscopy
# M21 [2] = assay: Cell cycle arrest in human M21 cells assessed as accumulation at S phase at 2 times IC50 after 24 hrs by DAPI staining based flow cytometry relative to control; format: functional
# How it was run: (§1)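 Flow cytometry in M21 cells seeded in six-well plates, allowed 24 h, then exposed 24 h to drug (2- or 5-fold IC50); DMSO 0.5% control. Trypsinized, PBS-washed, fixed in ice-cold EtOH, stained with 2 mg/mL DAPI in PBS; sub-G1, G0/G1, S and G2/M fractions measured on LSR II cytometer.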
# MCF7 = assay: Antiproliferative activity against human MCF7 cells after 48 hrs by SRB assay; format: functional, cell-based; conditions: MCF7, 48 h
# How it was run: (§2)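 Cells grown in DMEM with 5% FBS at 37 C; seeded per well at 2.5 x 10^3 (HT-1080), 4.0 x 10^3 (HT-29), 3.0 x 10^3 (M21) or 2.5 x 10^3 (MCF7). Drugs from 40 mM DMSO stock, serial dilutions, final 100 µM to 78 nM, DMSO <0.5%.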
# HT-29 = assay: Antiproliferative activity against human HT-29 cells after 48 hrs by SRB assay; format: functional, cell-based; conditions: HT-29, 48 h
# How it was run: as §2
# M21 [3] = assay: Cell cycle arrest in human M21 cells assessed as accumulation at sub-G1 phase at 2 times IC50 after 24 hrs by DAPI staining based flow cytometry relative to control; format: functional
# How it was run: as §1
# [4] = Alkylating activity at DNA (unknown origin) after 90 mins by colorimetric NBP assay relative to chlorambucil; format: functional
# How it was run: (§3)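 NBP alkylation kinetics (Bardos colorimetric method): 400 nmol drug in 1 mL ethanol mixed with 1 mL NBP (10% v/v in 95% ethanol), 1 mL 50 mM acetate buffer pH 4.3 and 1 mL ethanol, kept on ice, then heated at 80 C in shaking water bath; stopped on ice 5 min after 0, 30, 60, 90 min. Rate constant from linear regression of absorbance curve; chlorambucil as positive control.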
# M21 [5] = assay: Cell cycle arrest in human M21 cells assessed as accumulation at G2/M phase at 2 times IC50 after 24 hrs by DAPI staining based flow cytometry relative to control; format: functional
# How it was run: as §1
# M21 [6] = assay: Cell cycle arrest in human M21 cells assessed as accumulation at G0/G1 phase at 2 times IC50 after 24 hrs by DAPI staining based flow cytometry relative to control; format: functional
# How it was run: as §1
# M21 [7] = assay: Antiproliferative activity against human M21 cells after 48 hrs by SRB assay; format: functional, cell-based; conditions: M21, 48 h
# How it was run: as §2
# [8] = Alkylating activity at DNA (unknown origin) after 90 mins by colorimetric NBP assay; format: functional
# How it was run: as §3
# HT-1080 = assay: Antiproliferative activity against human HT1080 cells after 48 hrs by SRB assay; format: functional, cell-based; conditions: HT-1080, 48 h
# How it was run: as §2
# M21 [9] = assay: Cell cycle arrest in human M21 cells assessed as accumulation at G2/M phase at 2 times IC50 after 24 hrs by DAPI staining based flow cytometry relative to control
# M21 [10] = assay: Cell cycle arrest in human M21 cells assessed as accumulation at G0/G1 phase at 2 times IC50 after 24 hrs by DAPI staining based flow cytometry relative to control
# M21 [11] = assay: Cell cycle arrest in human M21 cells assessed as accumulation at sub-G1 phase at 2 times IC50 after 24 hrs by DAPI staining based flow cytometry relative to control
# M21 [12] = assay: Cell cycle arrest in human M21 cells assessed as accumulation at S phase at 2 times IC50 after 24 hrs by DAPI staining based flow cytometry relative to control
Structure (SMILES),Activity (M21 [1]),Activity (M21 [2]) [%],IC50 (MCF7) [µM],IC50 (HT-29) [µM],Activity (M21 [3]) [%],fold change (FC) [4],Activity (M21 [5]) [%],Activity (M21 [6]) [%],IC50 (M21 [7]) [µM],K [8] [×10⁻³ /s],IC50 (HT-1080) [µM],Activity (M21 [9]) [%],Activity (M21 [10]) [%],Activity (M21 [11]) [%],Activity (M21 [12]) [%]
CCCC(=O)Nc1ccc(S(=O)(=O)Oc2ccccc2I)cc1,Active,22.8,9.7,11,0.1,60,40.1,37,9,0.088,2,,,,
CC(=O)Nc1ccc(S(=O)(=O)Oc2ccccc2C(C)C)cc1,,,16,23,,14,,,21,0.36,12,,,,
CCNC(=O)Nc1ccc(S(=O)(=O)Oc2ccccc2CC)cc1,,,,,,170,,,,0.032,,,,,
CC(=O)Nc1cccc(S(=O)(=O)Oc2ccccc2C(C)C)c1,,,21,27,,,,,31,,21,,,,
CC(C)C(=O)Nc1ccc(S(=O)(=O)Oc2ccccc2C(C)C)cc1,,27.3,8.6,14,0.2,,10.5,62,11,,4.9,,,,
CCCCCC(=O)Nc1ccc(S(=O)(=O)Oc2ccccc2C(C)C)cc1,,28.3,5.3,6.4,3.7,,26.6,41.4,6.7,,6.3,,,,
CCCCCNC(=O)Nc1ccc(S(=O)(=O)Oc2ccccc2I)cc1,,,5.4,6.6,,,,,5.9,,6.9,23,62.2,0.1,14.7
O=C(CCCCl)Nc1ccc(S(=O)(=O)Oc2ccccc2I)cc1,,17.1,6.3,9.1,0.2,,40.7,42,7.2,,12,,,,
CC(C)c1ccccc1OS(=O)(=O)c1ccc(NC(=O)NC2CCCC2)cc1,,,6.2,7.4,,,,,6.1,,3.9,27.2,60.2,0.1,12.5
CC(C)c1ccccc1OS(=O)(=O)c1cccc(NC(=O)CCl)c1,,17.1,2.2,4.5,0,,18.8,64.1,3.9,,0.78,,,,
CCCCCC(=O)Nc1cccc(S(=O)(=O)Oc2ccccc2C(C)C)c1,,16,12,19,1.5,,13.5,69,11,,11,,,,
CC(C)c1ccccc1OS(=O)(=O)c1ccc(NC(=O)NCC2CCCC2)cc1,,,7.1,6.8,,,,,6.6,,6,21.7,63.9,0.1,14.3
CC(C)c1ccccc1OS(=O)(=O)c1ccc(NC(=O)CCCCl)cc1,,19.3,5.2,6.2,0.2,,25.2,55.3,5.1,,3.8,,,,
O=C(Nc1ccc(S(=O)(=O)Oc2ccccc2I)cc1)NC1CC1,,,7.4,14,,,,,11,,1.3,11.5,61.5,0.1,26.9
CCCCCC(=O)Nc1ccc(S(=O)(=O)Oc2ccccc2I)cc1,,12.9,10,13,0.2,,44.3,42.6,11,,9.6,,,,
O=C(O)CCCc1ccc(N(CCCl)CCCl)cc1,,,,,,,,,,5.3,,,,,

Structure (SMILES),Activity (M21 [1]),Activity (M21 [2]) [%],IC50 (MCF7) [µM],IC50 (HT-29) [µM],Activity (M21 [3]) [%],fold change (FC) [4],Activity (M21 [5]) [%],Activity (M21 [6]) [%],IC50 (M21 [7]) [µM],K [8] [×10⁻³ /s],IC50 (HT-1080) [µM],Activity (M21 [9]) [%],Activity (M21 [10]) [%],Activity (M21 [11]) [%],Activity (M21 [12]) [%]
O=C(NCCCl)Nc1ccc(S(=O)(=O)Oc2ccccc2I)cc1,,,,,,75,,,,0.071,,12.2,56.8,0.1,30.9
CC(C)(C)C(=O)Nc1ccc(S(=O)(=O)Oc2ccccc2I)cc1,,29.1,6.6,9.5,0,,15.9,55,8.3,,2.6,,,,
CCC(=O)Nc1cccc(S(=O)(=O)Oc2ccccc2C(C)C)c1,,,14,22,,,,,25,,12,,,,
CC(C)C(=O)Nc1ccc(S(=O)(=O)Oc2ccccc2I)cc1,,23.6,8.1,13,0.2,,14.2,62,13,,3.3,,,,
CCCNC(=O)Nc1ccc(S(=O)(=O)Oc2ccccc2C(C)C)cc1,,,2.7,6.3,,200,,,5.1,0.027,0.68,10,64.6,0.3,25.1
O=C(CCl)Nc1ccc(S(=O)(=O)Oc2ccccc2I)cc1,,16.5,2.5,4.1,0.3,,12.1,71.1,3.9,,0.6,,,,
CC(C)c1ccccc1OS(=O)(=O)c1ccc(NC(=O)CCl)cc1,,18,2.9,5.6,0.1,,21,60.9,3.9,,1,,,,
CC(C)c1ccccc1OS(=O)(=O)c1cccc(NC(=O)C(C)(C)C)c1,,20,14,19,0.7,,18.2,61.1,13,,11,,,,
O=C(NCC1CCCC1)Nc1ccc(S(=O)(=O)Oc2ccccc2I)cc1,,,6.6,7.6,,,,,7.6,,6.1,24.8,56.2,0.1,18.9
CCCCCNC(=O)Nc1ccc(S(=O)(=O)Oc2ccccc2C(C)C)cc1,,,4,4.9,,,,,4.6,,4.7,26.9,60.6,0.3,12.2
CC(C)C(=O)Nc1cccc(S(=O)(=O)Oc2ccccc2C(C)C)c1,,12.9,13,16,0.1,,32.5,54.5,17,,16,,,,
CC(=O)Nc1ccc(S(=O)(=O)Oc2ccccc2I)cc1,,,27,23,,,,,27,,17,,,,
CC(C)c1ccccc1OS(=O)(=O)c1ccc(NC(=O)NCCCl)cc1,,,,,,1600,,,,0.0034,,,,,
CC(C)c1ccccc1OS(=O)(=O)c1cccc(NC(=O)CCCl)c1,,,12,11,,,,,> 40,,8.2,,,,
CCCC(=O)Nc1cccc(S(=O)(=O)Oc2ccccc2C(C)C)c1,,14.4,9.4,13,3,,18.4,64.2,20,,15,,,,
